In ChEMBL document CHEMBL5058577, “EUbOPEN Chemogenomics Library 2 (Multiplex)” (2022):

Tested on: Fibroblast
Assay: Multiplex assay against human fibroblast
Type: toxicity, cell-based
Outline: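 Live cells carried four stains from seeding: Hoechst33342, BioTracker Green Microtubule Cytoskeleton Dye, MitoTracker Red and Annexin V Alexa Fluor 680. They were imaged on a CQ1 microscope at 37°C and 5% CO2 after compound addition. Using CellPathfinder machine-learning gating, cells were split into Hoechst high-intensity objects or normal cells, normal cells into healthy, pyknosed or fragmented nuclei, and pyknosed cells into mitotic or apoptotic; tubulin, mitochondrial-mass and membrane-permeability phenotypes are per cents of healthy-nucleus cells.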

[1] = 12 h, 1 µM, compound concentration 1 uM, replicate 1
[2] = 12 h, 1 µM, compound concentration 1 uM, replicate 2
[3] = 12 h, 10 µM, compound concentration 10 uM, replicate 1
[4] = 12 h, 10 µM, compound concentration 10 uM, replicate 2
[5] = 24 h, 1 µM, compound concentration 1 uM, replicate 1
[6] = 24 h, 1 µM, compound concentration 1 uM, replicate 2
[7] = 24 h, 10 µM, compound concentration 10 uM, replicate 1
[8] = 24 h, 10 µM, compound concentration 10 uM, replicate 2
[9] = 48 h, 1 µM, compound concentration 1 uM, replicate 1
[10] = 48 h, 1 µM, compound concentration 1 uM, replicate 2
[11] = 48 h, 10 µM, compound concentration 10 uM, replicate 1
[12] = 48 h, 10 µM, compound concentration 10 uM, replicate 2

CCCCCC(O)/C=C/[C@H]1C(=O)CC(O)C1C/C=C\CCCC(=O)O (some centres undefined)
Population Apoptotic (%) [1]: 52% | Population Fragmented Nuclei (%) [1]: 24% | Population Healthy Nuclei (%) [1]: 65% | Population Hoechst High Intensity Objects (%) [1]: 1% | Population Membrane Permeable-Phenotype (%) [1]: 0% | Population Mitochondria Different-Phenotype (%) [1]: 4% | Population Mitotic Cells (%) [1]: 47% | Population Normal (%) [1]: 98% | Population Pyknosed Nuclei (%) [1]: 10% | Population Tubulin-Different-Phenotype (%) [1]: 19% | Total Cell Count [1]: 172 | Population Apoptotic (%) [2]: 50% | Population Fragmented Nuclei (%) [2]: 40% | Population Healthy Nuclei (%) [2]: 41% | Population Hoechst High Intensity Objects (%) [2]: 2% | Population Membrane Permeable-Phenotype (%) [2]: 7% | Population Mitochondria Different-Phenotype (%) [2]: 20% | Population Mitotic Cells (%) [2]: 50% | Population Normal (%) [2]: 97% | Population Pyknosed Nuclei (%) [2]: 18% | Population Tubulin-Different-Phenotype (%) [2]: 52% | Total Cell Count [2]: 169 | Population Apoptotic (%) [3]: 42% | Population Fragmented Nuclei (%) [3]: 16% | Population Healthy Nuclei (%) [3]: 69% | Population Hoechst High Intensity Objects (%) [3]: 0% | Population Membrane Permeable-Phenotype (%) [3]: 0% | Population Mitochondria Different-Phenotype (%) [3]: 1% | Population Mitotic Cells (%) [3]: 57% | Population Normal (%) [3]: 99% | Population Pyknosed Nuclei (%) [3]: 13% | Population Tubulin-Different-Phenotype (%) [3]: 16% | Total Cell Count [3]: 139 | Population Apoptotic (%) [4]: 34% | Population Fragmented Nuclei (%) [4]: 20% | Population Healthy Nuclei (%) [4]: 56% | Population Hoechst High Intensity Objects (%) [4]: 2% | Population Membrane Permeable-Phenotype (%) [4]: 3% | Population Mitochondria Different-Phenotype (%) [4]: 7% | Population Mitotic Cells (%) [4]: 65% | Population Normal (%) [4]: 97% | Population Pyknosed Nuclei (%) [4]: 23% | Population Tubulin-Different-Phenotype (%) [4]: 41% | Total Cell Count [4]: 101 | Population Apoptotic (%) [5]: 35% | Population Fragmented Nuclei (%) [5]: 20% | Population Healthy Nuclei (%) [5]: 70% | Population Hoechst High Intensity Objects (%) [5]: 0% | Population Membrane Permeable-Phenotype (%) [5]: 0% | Population Mitochondria Different-Phenotype (%) [5]: 2% | Population Mitotic Cells (%) [5]: 64% | Population Normal (%) [5]: 99% | Population Pyknosed Nuclei (%) [5]: 8% | Population Tubulin-Different-Phenotype (%) [5]: 21% | Total Cell Count [5]: 169 | Population Apoptotic (%) [6]: 50% | Population Fragmented Nuclei (%) [6]: 41% | Population Healthy Nuclei (%) [6]: 50% | Population Hoechst High Intensity Objects (%) [6]: 1% | Population Membrane Permeable-Phenotype (%) [6]: 4% | Population Mitochondria Different-Phenotype (%) [6]: 10% | Population Mitotic Cells (%) [6]: 50% | Population Normal (%) [6]: 98% | Population Tubulin-Different-Phenotype (%) [6]: 47% | Total Cell Count [6]: 184 | Population Apoptotic (%) [7]: 61% | Population Fragmented Nuclei (%) [7]: 17% | Population Healthy Nuclei (%) [7]: 72% | Population Hoechst High Intensity Objects (%) [7]: 2% | Population Membrane Permeable-Phenotype (%) [7]: 1% | Population Mitochondria Different-Phenotype (%) [7]: 3% | Population Mitotic Cells (%) [7]: 38% | Population Normal (%) [7]: 97% | Population Pyknosed Nuclei (%) [7]: 9% | Population Tubulin-Different-Phenotype (%) [7]: 21% | Total Cell Count [7]: 138 | Population Apoptotic (%) [8]: 33% | Population Fragmented Nuclei (%) [8]: 18% | Population Healthy Nuclei (%) [8]: 59% | Population Hoechst High Intensity Objects (%) [8]: 4% | Population Membrane Permeable-Phenotype (%) [8]: 3% | Population Mitochondria Different-Phenotype (%) [8]: 1% | Population Mitotic Cells (%) [8]: 66% | Population Normal (%) [8]: 95% | Population Pyknosed Nuclei (%) [8]: 21% | Population Tubulin-Different-Phenotype (%) [8]: 29% | Total Cell Count [8]: 101 | Population Apoptotic (%) [9]: 50% | Population Fragmented Nuclei (%) [9]: 27% | Population Healthy Nuclei (%) [9]: 66% | Population Hoechst High Intensity Objects (%) [9]: 3% | Population Membrane Permeable-Phenotype (%) [9]: 0% | Population Mitochondria Different-Phenotype (%) [9]: 2% | Population Mitotic Cells (%) [9]: 50% | Population Normal (%) [9]: 96% | Population Pyknosed Nuclei (%) [9]: 5% | Population Tubulin-Different-Phenotype (%) [9]: 19% | Total Cell Count [9]: 175 | Population Apoptotic (%) [10]: 30% | Population Fragmented Nuclei (%) [10]: 47% | Population Healthy Nuclei (%) [10]: 46% | Population Hoechst High Intensity Objects (%) [10]: 2% | Population Membrane Permeable-Phenotype (%) [10]: 3% | Population Mitochondria Different-Phenotype (%) [10]: 7% | Population Mitotic Cells (%) [10]: 70% | Population Normal (%) [10]: 97% | Population Tubulin-Different-Phenotype (%) [10]: 42% | Total Cell Count [10]: 186 | Population Apoptotic (%) [11]: 63% | Population Fragmented Nuclei (%) [11]: 17% | Population Healthy Nuclei (%) [11]: 74% | Population Hoechst High Intensity Objects (%) [11]: 4% | Population Membrane Permeable-Phenotype (%) [11]: 0% | Population Mitochondria Different-Phenotype (%) [11]: 0% | Population Mitotic Cells (%) [11]: 36% | Population Normal (%) [11]: 95% | Population Pyknosed Nuclei (%) [11]: 8% | Population Tubulin-Different-Phenotype (%) [11]: 14% | Total Cell Count [11]: 141 | Population Apoptotic (%) [12]: 33% | Population Fragmented Nuclei (%) [12]: 30% | Population Healthy Nuclei (%) [12]: 61% | Population Hoechst High Intensity Objects (%) [12]: 0% | Population Membrane Permeable-Phenotype (%) [12]: 6% | Population Mitochondria Different-Phenotype (%) [12]: 3% | Population Mitotic Cells (%) [12]: 66% | Population Normal (%) [12]: 99% | Population Tubulin-Different-Phenotype (%) [12]: 47% | Total Cell Count [12]: 104
